From PubChem BioAssay
Sampled rows, rich in hits. Any-hit rate of the full collection: about 2.5%.
FLuc stim CS – affects firefly luciferase, flagging false hits in luciferase stimulation screens | activation factor at 10 µM | 200,000 tested, under 10 active | P08659 | AID 1027 | ATPlite luciferase biochemical, luminescence, 10 min; 0 = ATP-free wells, 1 = DMSO control;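 active = luciferase activation factor, scaled between plate controls, of at least 2 with compound at 10 µM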
Target sequence (P08659 whole entry, looked up): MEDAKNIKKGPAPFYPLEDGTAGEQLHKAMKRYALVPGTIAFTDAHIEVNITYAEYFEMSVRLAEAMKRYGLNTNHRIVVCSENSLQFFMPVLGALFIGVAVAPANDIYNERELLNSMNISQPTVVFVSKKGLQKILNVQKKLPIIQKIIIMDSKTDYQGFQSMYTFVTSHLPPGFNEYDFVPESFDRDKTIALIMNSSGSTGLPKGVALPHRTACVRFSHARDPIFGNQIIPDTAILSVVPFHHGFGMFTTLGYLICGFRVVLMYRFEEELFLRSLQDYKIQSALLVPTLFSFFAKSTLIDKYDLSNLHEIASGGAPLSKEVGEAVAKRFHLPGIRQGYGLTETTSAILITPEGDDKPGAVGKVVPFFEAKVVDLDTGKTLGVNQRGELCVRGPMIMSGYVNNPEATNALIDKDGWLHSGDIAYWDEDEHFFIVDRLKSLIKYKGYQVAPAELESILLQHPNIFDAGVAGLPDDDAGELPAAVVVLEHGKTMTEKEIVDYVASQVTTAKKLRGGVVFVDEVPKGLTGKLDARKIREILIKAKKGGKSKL
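Material: luciferase plus luciferin reagent, cell-free. Medium: PBS buffer for ATP. Also added: ATP substrate, dispensed from a 10.24 µM working solution in PBS. Doses: test compounds dosed from 2 mM stocks in 100% DMSO. Incubation: 10 min post-reagent at room temperature. Technique: light output (luminescence). Read-out basis: luminescence gain marking luciferase activators.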
Diaphorase inh – diaphorase inhibition or chemical oxidation counter-screen; diaphorase resazurin-to-resorufin fluorescence, NADH, 16 min; bacterial (C. kluyveri) enzyme, not human; inhibition, % at 20 µM; 190,000 tested, 0.69% active;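 active = primary screen inhibition at 20 µM above a set limit, cut at about 50% in these data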;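 also: plate controls were DMSO with full reaction for no effect and wells lacking NADH for full effect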
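System: Bacterial diaphorase enzyme (C. kluyveri) | Incubation: 16-min room-temperature incubation before reading | Benchmarks: No-NADH positive control and DMSO neutral control | Measured by: Resorufin fluorescence 544/590 nm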
PMI act – activators of human phosphomannose isomerase. P34949. purified human PMI, coupled resazurin fluorescence, 20 min; hits give high values; 1 = vehicle control, 0 substrate-free wells. 190,000 tested, 0.005% active. activation factor at 20 µM;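 active = activation factor of 2 or more at 20 µM, relative to plate controls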
FLuc inhib CS – counter-screen for luciferase assay inhibitors: firefly luciferase inhibition | ATPLite firefly luciferase biochemical luminescence, 10 min | inhibition, % at 10 µM | P08659 | 200,000 tested, 1.5% active;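 active = inhibition above about 50% when tested at 10 µM, limit read from the data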
PMI act hi M6P – PMI (human) activation, high substrate. coupled PMI enzyme assay, resazurin fluorescence, 20 min; hits give high values; 1 = untreated enzyme, 0 = substrate-free blank. activation factor at 20 µM. 190,000 tested, 0.34% active. P34949;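 active = activation factor of 2 or more at 20 µM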
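Test system: human PMI in coupled enzyme assay; Input: PMI at 15 ng/mL final; Medium: HEPES buffer, pH 7.4; Schedule: 20 min incubation at room temperature; Technique: resorufin fluorescence at Ex 544/Em 590 nm; Compound: 20 µM single dose; Probe or stimulus: Near-saturating mannose-6-phosphate, 1.0 mM.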
Diaphorase act – activates diaphorase or chemically reduces, flagging diaphorase assay artifacts; Diaphorase/resazurin coupled assay, resorufin fluorescence, 16 min; hits give high values; 1 = vehicle wells, 0 = NADH-free wells; activation factor at 20 µM; 190,000 tested, 0.005% active; AID 1229;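 active = diaphorase activity raised at least twofold by the compound at 20 µM; inactive = activation factor below 2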
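Material: bacterial diaphorase enzyme (C. kluyveri); amount: enzyme 0.07 U/mL final; reagent: NADH substrate 0.114 mM plus resazurin dye 0.1 mM, final; doses: single compound dose of 20 µM, 1% DMSO final; timing: 16 min enzyme reaction, ambient temperature; measured by: fluorescence of resorufin, 544 nm excitation, 590 nm emission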
Numbers without * were called inactive; / = no result given.

SMILES	FLuc stim CS	Diaphorase inh	PMI act	FLuc inhib CS	PMI act hi M6P	Diaphorase act
Cc1ccc(NC(=O)c2ccc3nc[nH]c3c2)c(O)c1	0.5	-5	1	50*	0.8	1.1
COC(=O)c1ccc(COc2ccccc2/C=N/Nc2cccc(C(=O)O)c2)cc1	1	30	1.3	-2	0.9	0.7
COc1ccc(-c2nn(-c3ccccc3)cc2C(=O)O)cc1OC	0.2	7	0.9	82*	1	0.9
Nc1c(C(=O)NCC2CCCO2)sc2nc3c(c(-c4ccco4)c12)CC/C3=C\c1ccco1 (configuration not stated)	1	89*	1.2	1	1	0.1
O=C(NCc1cccs1)c1cc2c(s1)-c1ccccc1OC2	1	22	0.9	-3	0.9	0.8
O=C(NNC(=S)NC(=O)C12CC3CC(CC(C3)C1)C2)c1ccncc1	1	51*	1	2	1.1	0.5
Cn1nnnc1SCC(=O)N1CCN(c2cccc(Cl)c2)CC1	1	9	0.9	-4	1	0.9
c1ccc(-c2nnsc2Sc2ccccn2)cc1	0.9	9	1	11	1	0.9
CC1N(O)C(c2ccc(Cl)cc2Cl)N(O)C1(C)C (configuration not stated)	1.1	2	1.8	-8	2*	1
CN(c1cccc(NC(=O)COc2ccc(Cl)cc2Cl)c1)S(C)(=O)=O	0.3	8	1	69*	1	0.9
O=C(c1ccc(Cl)cc1)c1ccc(CN2C(=O)c3ccccc3C2=O)o1	1	17	0.9	-3	0.9	0.8
Cc1cccc(/N=C/c2c(O)cc(C)oc2=O)n1	1.1	19	1.1	-6	1.1	0.8
CC(C)C(=O)Nc1ccc(NC(=O)c2ccccn2)cn1	0.3	17	1	67*	0.9	0.8
Cc1ccc2nc(-c3ccc(NC(=O)C4CCCO4)cc3)[nH]c2c1 (configuration not stated)	0.2	10	0.9	82*	0.9	0.9
Cc1ccc(C)c(S(=O)(=O)Nc2ccc(C(N)=O)cc2)c1	1.1	57*	0.9	-5	0.9	0.4
CC(=O)Nc1nonc1NC(C)=O	1	26	0.9	-5	0.9	0.7
O=C(N/N=C/c1cn(-c2ccccc2)nc1-c1cccs1)c1ccncc1	0.9	10	0.9	14	0.8	0.9
Cc1ccc(C(=O)O/N=C(\N)c2nonc2N)cc1	0.2	7	1	84*	1	0.9
Cc1ccc(NC(=S)c2nc3ccccc3s2)cc1	0.3	19	1	66*	1	0.8
CCn1c(=O)[nH]c2cc(C(=O)Nc3cc(C)cc(C)c3)ccc2c1=O	1	1	1	1	1	1
NC(=O)C1=C[C@H](c2csc3ccccc23)C[C@H](OCCCCO)O1	1	56*	0.6	-2	0.4	0.4
O=C(N/N=C/c1cccc([N+](=O)[O-])c1)c1cc(-c2ccccc2)nc2ccccc12	1.1	0	1	-10	1.1	1
Cc1cc2nc(-c3ccc(SCC(=O)Nc4ccc(S(=O)(=O)NC5CC5)cc4)nc3)[nH]c2cc1C	0.1	19	0.8	86*	0.9	0.8
CC(=O)Nc1ccc(OC(=O)c2ccc(Br)c([N+](=O)[O-])c2)cc1	1	3	1	0	1	1
CC1=CC2=NC(=O)/C(=C\c3cc(C)n(-c4ccc(F)cc4)c3C)C(=N)N2O1	1.1	16	1	-6	0.9	0.8
SMILES	FLuc stim CS	Diaphorase inh	PMI act	FLuc inhib CS	PMI act hi M6P	Diaphorase act
Nc1cccc2c1C(=O)N(C(=O)/C=C/c1ccc(F)cc1)C2=O	0.5	26	1	52*	0.8	0.7
Cc1ccc(C(=O)Nc2nc(=O)n(C(=O)c3ccccc3Cl)s2)cc1	0.8	9	1.2	18	1.2	0.9
CCOC(=O)SC1=N/C(=C\c2ccc(N(C)C)cc2)C(=O)S1	0.9	50*	0.6	13	0.8	0.5
O=C(CCc1nnc(CCCc2ccccc2)o1)NCC(F)(F)F	1	50*	0.8	-4	0.9	0.5
CC1(C)Cc2c(c(-c3ccccc3)[nH]c(=O)c2C#N)CS1	1	-4	1	0	1.1	1
CCN(Cc1ccccc1)c1ccc(N=Nc2nn(C)c(C)c2[N+](=O)[O-])cc1	1	13	0.8	3	0.9	0.9
O=C(Nc1nnc(SCC(=O)N2CCCc3ccccc32)s1)c1ccccc1	0.1	18	0.9	92*	1	0.8
Oc1ccc(-c2csc(-c3cccnc3)n2)c(O)c1	0.5	1	1.1	53*	1	1
CN(C)c1ccc(N=Nc2ccccc2C(=O)OCC(=O)NCC2CCCCC2)cc1	0.5	19	0.9	48	0.9	0.8
CC(=C/c1ccccc1)/C=N/n1c(-c2ccncc2)n[nH]c1=S	1	66*	0.7	-3	0.7	0.3
Cc1[nH]c2ccccc2c1C(=O)CSC(=S)N1CCCCC1	0.5	21	0.9	55*	0.8	0.8
CC(C(=O)O)c1ccc(N2Cc3ccccc3C2=O)cc1 (configuration not stated)	0.4	6	1.1	62*	1.1	0.9
Cc1c(C(=O)NCC2CCCO2)oc2ccc(S(=O)(=O)N3CCCC3)cc12 (configuration not stated)	1	20	0.9	-4	1	0.8
C=CCOc1c(Br)cc(/C=N/n2c(CC)n[nH]c2=S)cc1Br	1	-2	1.2	3	1.2	1
O=C(CSc1nc2ccccc2n1CCc1ccccc1)c1ccc(O)c(O)c1	1	63*	1.1	-3	1.6	0.4
Cc1c(NC(=S)NC(NC(=O)C(C)(C)C)C(Cl)(Cl)Cl)c(=O)n(-c2ccccc2)n1C (configuration not stated)	1	-10	1	-1	1	1.1
CCCOc1ccc(N2CC(C(=O)Nc3ccc(N4CCOCC4)cc3)CC2=O)cc1 (configuration not stated)	1	-2	1	-4	1	1
CCC(C)(C)NC(=O)CN(CCc1cccc(C)c1)C(=O)c1csnn1	1.1	-1	1.1	-6	1.1	1
O=C(NC(=S)NCC1CCCO1)c1cccc([N+](=O)[O-])c1 (configuration not stated)	1.1	10	1	-5	1	0.9
